Assay results published in ChEMBL document CHEMBL1955811, “Inhibition of colony-stimulating-factor-1 signaling in vivo with the orally bioavailable cFMS kinase inhibitor GW2580” (Proc Natl Acad Sci U S A, 2005).
The source made the active and inactive calls. The calls are words filed in the database; no cut-off is given here.

Key:
Mus musculus [1] = test: Inhibition of thioglycolate-induced macrophage influx into peritoneal cavity in mouse at 80 mg/kg, po BID starting 1 hr before thioglycolate challenge for 4 days; assay type: functional
Method in brief: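 Female C3H/HEN mice (22-26 g) were dosed orally with compound suspended in 0.5% hydroxypropylmethylcellulose/0.1% Tween 80 (0.2 ml per mouse). Thioglycolate (1.5 ml) was injected i.p. on day 0. On day 4, the peritoneum was lavaged with 5 ml cold PBS containing 40 units/ml heparin, and cells were counted by hemocytometer in 0.1% crystal violet. Data are mean ± SEM; Dunnett's test.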

[2] = target: Proto-oncogene tyrosine-protein kinase LCK (Mus musculus, UniProt P06240); test: Inhibition of mouse LCK
Chain of Proto-oncogene tyrosine-protein kinase LCK (P06240 whole entry): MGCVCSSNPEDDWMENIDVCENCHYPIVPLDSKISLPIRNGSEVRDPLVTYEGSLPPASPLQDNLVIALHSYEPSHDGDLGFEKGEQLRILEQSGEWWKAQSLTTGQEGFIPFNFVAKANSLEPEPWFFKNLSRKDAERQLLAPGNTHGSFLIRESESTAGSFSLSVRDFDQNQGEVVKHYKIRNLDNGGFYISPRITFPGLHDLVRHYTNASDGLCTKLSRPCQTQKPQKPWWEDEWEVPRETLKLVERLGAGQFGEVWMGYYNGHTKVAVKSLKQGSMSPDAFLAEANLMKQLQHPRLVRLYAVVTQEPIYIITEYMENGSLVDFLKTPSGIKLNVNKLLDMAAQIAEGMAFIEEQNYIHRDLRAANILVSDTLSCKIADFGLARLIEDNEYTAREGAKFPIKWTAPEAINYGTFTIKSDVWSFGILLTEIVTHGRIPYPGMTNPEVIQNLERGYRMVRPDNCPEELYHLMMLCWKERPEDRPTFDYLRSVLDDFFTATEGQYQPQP

[3] = target: [Pyruvate dehydrogenase (acetyl-transferring)] kinase isozyme 4, mitochondrial (Homo sapiens, UniProt Q16654); test: Inhibition of human His-tagged PDHK4 using biotin-YHGHSMSDPGVSYRRR-amide as substrate after 20 mins by scintillation proximity assay
Chain of [Pyruvate dehydrogenase (acetyl-transferring)] kinase isozyme 4, mitochondrial (Q16654 whole entry, the tested form may be a part): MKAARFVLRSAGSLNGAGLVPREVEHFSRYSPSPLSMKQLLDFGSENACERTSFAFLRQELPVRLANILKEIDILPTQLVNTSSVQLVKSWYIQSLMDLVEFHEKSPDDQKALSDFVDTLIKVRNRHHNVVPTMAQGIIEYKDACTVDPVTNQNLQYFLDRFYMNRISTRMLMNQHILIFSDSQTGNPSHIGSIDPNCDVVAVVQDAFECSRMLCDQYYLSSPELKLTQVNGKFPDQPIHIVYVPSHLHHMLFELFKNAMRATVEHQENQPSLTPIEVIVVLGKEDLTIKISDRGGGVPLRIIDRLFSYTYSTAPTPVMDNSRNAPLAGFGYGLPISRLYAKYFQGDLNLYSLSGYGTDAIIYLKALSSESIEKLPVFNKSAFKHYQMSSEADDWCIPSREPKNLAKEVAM
Method in brief: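 Catalytic domains of the human kinases were expressed, isolated and assayed with ATP and the appropriate substrate. Compound was tested as a 10- to 12-point dose-response up to a maximal 20 μM.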

[4] = Inhibition of human GST-tagged PKA using biotin-(6-amino caproic acid)-LRRASLGKKK-amide as substrate after 70 mins by scintillation proximity assay
Method in brief: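 Catalytic domains of human kinases expressed, isolated and assayed with ATP and the appropriate peptide substrate. Compound tested as a 10- to 12-point dose-response with a top concentration of 20 μM.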

Monocyte [5] = test: Growth inhibition of CSF-1-stimulated freshly isolated human monocytes after 3 days by spectrophotometry; assay type: functional, cell-based; settings: 120 h, in the assay text read “after 5 days” for “after 3 days”
Method in brief: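 Cells cultured so that added serum or growth factor gave linear growth. Compound tested as a 10- to 12-point dose-response with a top concentration of 20 μM.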

NFS-60 = test: Growth inhibition of CSF1-stimulated mouse M-NFS-60 cells at 0.7 uM after 3 days by spectrophotometry; assay type: functional
PBMC = test: Effect on LPS-induced PGE2 production in human PBMC at 0.03906 to 20 uM preincubated for 30 mins before LPS stimulation measured after 20 hrs by ELISA; assay type: functional, cell-based
Monocyte [6] = test: Effect on LPS-induced PGE2 production in human monocytes at 0.03906 to 20 uM preincubated for 30 mins before LPS stimulation measured after 20 hrs by ELISA; assay type: functional, cell-based
Macrophage = test: Effect on LPS-induced TNF production in CSF-1-stimulated human macrophages at 0.03906 to 20 uM preincubated for 30 mins before LPS stimulation measured after 20 hrs by ELISA; assay type: functional, cell-based
Osteoclast [7] = test: Inhibition of human osteoclast attachment to plastic surface assessed cells per cm2 of plastic at 1 uM after 3 days by immunocytochemistry (reference value: 9723 +/- 1380 cells/cm2 of plastic); assay type: functional
Method in brief: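 Human PBMCs from a healthy volunteer (5 × 10^5 cells in MEM/10% FCS) were seeded on plastic coverslips with RANKL and CSF-1 (30 ng/ml each) for 10 days, with medium changed every 3 days. Compound was added on day 10 (0.1% DMSO final). On day 13, total cells on the coverslips were counted by immunocytochemistry. Data are mean ± SEM.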

Osteoclast [8] = test: Inhibition of human osteoclast degradation of bone assessed as reduction in 23C6(+) cells with more than 3 nuclei per cm2 of bone at 1 uM after 3 days by immunocytochemistry (reference value: 854 +/- 122 cells/cm2 of bone); assay type: functional
Osteoclast [9] = test: Inhibition of human osteoclast degradation of bone assessed as bone slice resorbed at 3 uM after 3 days by immunocytochemistry (reference value: 26.6 +/- 4.7 %); assay type: functional; settings: 72 h
Osteoclast [10] = test: Inhibition of human osteoclast degradation of bone assessed as reduction in actin ring formation per cm2 of bone at 3 uM after 3 days by immunocytochemistry (reference value: 1546 +/- 232 /cm2 of bone); assay type: functional
[11] = (§1) Cmax in mouse at 20 mg/kg, po; assay type: ADME, organism-based; set-up: dose 20 mg/kg, route oral; settings: in vivo
Method in brief: (§2)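 Female mice given single oral doses (20 or 80 mg/kg) in 0.5% HPMC/0.1% Tween 80. Three mice killed with CO2 per time point; plasma extracted with isopropyl alcohol/acetonitrile, then vortexed, sonicated and centrifuged. Quantified by LC/MS (APCI positive mode, multiple-reaction monitoring) against a standard curve prepared in plasma.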

[12] = Cmax in mouse at 80 mg/kg, po; assay type: ADME, organism-based; set-up: dose 80 mg/kg, route oral; settings: in vivo; method in brief: as §2
[13] = Protein binding in cell-culture media with 10% fetal calf serum at 3 uM; assay type: ADME, cell-free, Bos taurus; settings: cattle, read-out: PB (converted)
Method in brief: (§3)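 Compound at 3 μM was added to triplicate samples and incubated 1 h at 37°C. Samples were centrifuged through a 30,000-MW filter (1,500 × g, 15 min, 4°C). Percent bound was calculated from compound concentrations in the filtrate and retentate.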

[14] = Protein binding in cell-culture media with human plasma at 3 uM; assay type: ADME, cell-free; settings: read-out: PB (converted); method in brief: as §3
[15] = as §1; assay type: ADME, organism-based; set-up: dose 20 mg/kg, route oral; settings: in vivo; method in brief: as §2; remark: listed apart in the source
Mus musculus [16] = test: Inhibition of LPS-stimulated TNF production in CSF-1 primed mouse at 40 mg/kg, po administered 0.5 hr before LPS challenge post CSF-1 priming measured […] after LPS challenge; assay type: functional
Mus musculus [17] = test: Inhibition of LPS-stimulated IL-6 production in mouse at 40 mg/kg, po administered 0.5 hr before LPS challenge measured […] after LPS challenge; assay type: functional
Mus musculus [18] = test: Inhibition of LPS-stimulated IL-6 production in CSF-1 primed mouse at 40 mg/kg, po administered 4.5 hr before LPS challenge and CSF-1 priming measured […] after LPS challenge; assay type: functional
Osteoclast [19] = test: Inhibition of human osteoclast degradation of bone assessed as reduction in actin ring formation per cm2 of bone at 10 uM […] by immunocytochemistry (reference value: 1546 +/- 232 /cm2 of bone)

SMILES: COc1ccc(COc2ccc(Cc3cnc(N)nc3N)cc2OC)cc1 [GW632580X]
- inhibition in vivo at 80 mg/kg (Mus musculus [1]): 25%
- IC50 [2]: > 10 µM
- IC50 [3]: > 28 µM
- IC50 [4]: > 10 µM
- IC50 (Monocyte [5]): 0.47 µM
- growth inhibition (GI) (NFS-60): Active
- Activity (PBMC): inactive
- Activity (Monocyte [6]): inactive
- Activity (Macrophage): inactive
- Activity (Osteoclast [7]): 2984 /cm2
- Activity (Osteoclast [8]): 244 /cm2
- bone resorption (%) at 3 µM (Osteoclast [9]): 1.5%
- Activity (Osteoclast [10]): 148 /cm2
- Cmax [11]: 1400 nM
- Cmax [12]: 5600 nM
- fraction unbound at 3 µM [13]: 0.76
- fraction unbound at 3 µM [14]: 0.02
- Cmax [15]: 50 nM
- inhibition in vivo at 40 mg/kg (Mus musculus [16]): 63%
- inhibition in vivo at 40 mg/kg (Mus musculus [17]): 20%
- inhibition in vivo at 40 mg/kg (Mus musculus [18]): 49%
- Activity (Osteoclast [19]): 0 /cm2
